Assays:
[1] = Inhibition of His-tagged catalytic domain Trypanosoma brucei brucei PDEB1 expressed in baculovirus infected insect Sf21 cells at 10 uM
Outline: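 Single-concentration screen of purified His-tagged TbrPDEB1 catalytic domain (0.25 µg) at 37°C in 10 mM Tris pH 7.4, 0.2 mg/ml BSA, 10 mM MgCl2, 25 µM cAMP and excess 5'-nucleotidase. Inhibitor in DMSO (2%, 5% or 10% final) preincubated 10 min before substrate. BioMol green phosphate read-out at 620 nm; percent inhibition of initial velocity versus vehicle control.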

[2] = Inhibition of His-tagged catalytic domain Trypanosoma brucei brucei PDEB1 expressed in baculovirus infected insect Sf21 cells
[3] = Inhibition of His-tagged catalytic domain Trypanosoma brucei brucei PDEB2 expressed in baculovirus infected insect Sf21 cells
[4] = system: Trypanosoma brucei brucei; experiment: Antitrypanosomal activity against blood stream Trypanosoma brucei brucei 427 after 48 hrs by Alamar blue assay; assay type: functional, organism-based; conditions: Trypanosoma brucei, 427, 48 h
[5] = Inhibition of His-tagged catalytic domain Trypanosoma brucei brucei PDEB1 expressed in baculovirus infected insect Sf21 cells at 100 uM
Outline: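 Inhibitor preincubated 10 min before substrate, final DMSO 2%, 5% or 10%. BioMol green phosphate read at 620nm. Initial-velocity change versus vehicle; mean of ≥3 independent experiments.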

[6] = system: Trypanosoma brucei brucei; experiment: Cytotoxicity against Trypanosoma brucei brucei at 100 uM

Compound | IC50 [2] | IC50 [3] | EC50 [4] | also measured
Cc1noc(/C(=C/c2cccc(-c3cc(C(C)(C)S(C)(=O)=O)cc4cccnc34)c2)c2ccc(S(C)(=O)=O)cc2)n1 |  |  |  | inhibition [1]: > 50%
COc1ccc(C2CNC(=O)C2)cc1OC1CCCC1 (stereo unspecified) [ROLIPRAM] | > 100 µM |  |  | 
O=C(Nc1c(Cl)cncc1Cl)c1ccc(OC(F)F)c(OCC2CC2)c1 [ROFLUMILAST] | > 100 µM |  |  | 
COc1ccc(C(=O)Nc2c(Cl)cncc2Cl)cc1OCc1ccccc1 | 12.5 µM | 11.2 µM | 10.1 µM | 
COc1cc2ncnc(N3CC[C@@H](Oc4cnc5ccccc5n4)C3)c2cc1OC |  |  |  | inhibition [5]: > 55%
COc1ccc(C(=O)Nc2c(Cl)cncc2Cl)c(Cl)c1OC | > 100 µM |  |  | 
CCCOc1cc(C(=O)Nc2c(Cl)cncc2Cl)ccc1OC | 13.6 µM | 9.4 µM | 13 µM | 
CCCCOc1cc(CC2CNC(=O)N2)ccc1OC (stereo unspecified) [RO-201724] | > 100 µM |  |  | 
COc1cccc(Nc2c(C(N)=O)cnc3c(C)cc(S(=O)(=O)c4cccc(C(=O)N(C)C)c4)cc23)c1 |  |  |  | inhibition [1]: > 50%
COc1cc(Cl)c(C(=O)Nc2c(Cl)cncc2Cl)cc1OC | > 100 µM |  |  | 
COc1ccc(C(=O)Nc2c(Cl)cncc2Cl)cc1OC(C)C | > 30 µM | > 30 µM | 27.6 µM | 
COc1cc(C(=O)Nc2c(Cl)cncc2Cl)cc(OC)c1OC | > 100 µM |  | > 100 µM | Activity [6]: 10%
CS(=O)(=O)Oc1ccc2c(NC(N)=O)c(C(=O)c3ccc(Cl)cc3Cl)oc2c1 | > 10 µM | > 10 µM |  | 
CCOc1cc(C(=O)Nc2c(Cl)cncc2Cl)ccc1OC | 16.5 µM | 34 µM |  | 
CCOc1ccc(C(=O)Nc2c(Cl)cncc2Cl)cc1OCC | > 100 µM |  |  | 
OCCN(CCO)c1nc(N2CCCCC2)c2nc(N(CCO)CCO)nc(N3CCCCC3)c2n1 [DIPYRIDAMOLE] | 72 µM |  |  | inhibition [5]: > 50%
CCCCOc1cc(C(=O)Nc2c(Cl)cncc2Cl)ccc1OC | 7.7 µM | 14.3 µM | 17.7 µM | 
COc1cc(C(=O)Nc2c(Cl)cncc2Cl)ccc1OC(C)=O | > 100 µM |  |  | 
COc1ccc(C(=O)Nc2c(Cl)cncc2Cl)cc1OC1CCCC1 | 4.7 µM | 11.4 µM | 9.57 µM | inhibition [5]: > 50%
COc1ccc(C(=O)Nc2c(Cl)cncc2Cl)cc1OC | > 100 µM | > 100 µM |  | 
COc1cc2c(cc1OC)-c1c/c(=N\c3c(C)cc(C)cc3C)n(C)c(=O)n1CC2 [TREQUINSIN] | 12 µM | 25.4 µM | 5.8 µM | inhibition [5]: > 50%

From ChEMBL document CHEMBL1921779, “Pharmacological validation of Trypanosoma brucei phosphodiesterases B1 and B2 as druggable targets for African sleeping sickness” (J Med Chem, 2011)
